Measurements: ChEMBL document CHEMBL3588796 (Bioorg Med Chem, 2015)

Experiments:
[1] = biological target: T1, Kappa-type opioid receptor (Homo sapiens, UniProt P41145); test: Antagonist activity against human kappa opioid receptor expressed in human U2OS cells co-expressing beta-arrestin2 pre-treated for 15 mins before U69,593 stimulation for 90 mins by DiscoveRx beta-arrestin2 recruitment based PathHunter assay relative to control; assay type: cell-based; design: concentration or dose not given beside the values
T1 sequence (P41145 whole entry): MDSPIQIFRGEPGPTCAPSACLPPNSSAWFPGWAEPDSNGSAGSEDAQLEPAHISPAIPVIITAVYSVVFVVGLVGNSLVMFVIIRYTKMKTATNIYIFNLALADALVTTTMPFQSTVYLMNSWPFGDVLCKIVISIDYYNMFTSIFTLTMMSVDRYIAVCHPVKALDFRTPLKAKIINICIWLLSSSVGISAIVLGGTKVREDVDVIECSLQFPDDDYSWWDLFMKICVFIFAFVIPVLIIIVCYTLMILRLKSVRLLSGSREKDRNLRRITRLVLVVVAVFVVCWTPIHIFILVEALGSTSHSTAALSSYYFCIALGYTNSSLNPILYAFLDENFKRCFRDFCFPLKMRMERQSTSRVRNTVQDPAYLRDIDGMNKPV
Method in brief: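 U2OS-hKOR-βarrestin2 PathHunter cells, 5,000 per well, plated overnight in Opti-MEM with 1% FBS. Antagonist pretreatment 15 min at 37 °C, then 1 μM U69,593 for 90 min at 37 °C. Detection reagent 60 min at room temperature; chemiluminescence read-out. Concentration-response curves fitted by three-parameter regression; n ≥ 3 independent experiments.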

[2] = biological target: T1, Kappa-type opioid receptor; test: Antagonist activity against HA-tagged human recombinant kappa opioid receptor expressed in CHO cells assessed as inhibition of U69,593-induced ERK phosphorylation pre-incubated with compound before U69,593 stimulation for 10 mins relative to control; assay type: cell-based; design: concentration or dose not given beside the values
Method in brief: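 hKOR-CHO cells, 15,000 per well, plated overnight at 37 °C and serum-starved 1 h. Compound added, then 100 nM U69,593 for 10 min at 37 °C. Fixed cells stained overnight at 4 °C for phospho- and total ERK1/2. In-cell western read by infrared imaging at 700/800 nm. Three-parameter nonlinear fit; 2–4 replicates per experiment, n ≥ 3.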

[3] = biological target: T1, Kappa-type opioid receptor; test: Antagonist activity against HA-tagged human recombinant kappa opioid receptor expressed in CHO cell membranes incubated for 1 hr by [35S]GTPgammaS binding assay; assay type: functional
[4] = biological target: T2, Delta-type opioid receptor (Homo sapiens, UniProt P41143); test: Binding affinity to delta opioid receptor (unknown origin)
T2 sequence (P41143 whole entry): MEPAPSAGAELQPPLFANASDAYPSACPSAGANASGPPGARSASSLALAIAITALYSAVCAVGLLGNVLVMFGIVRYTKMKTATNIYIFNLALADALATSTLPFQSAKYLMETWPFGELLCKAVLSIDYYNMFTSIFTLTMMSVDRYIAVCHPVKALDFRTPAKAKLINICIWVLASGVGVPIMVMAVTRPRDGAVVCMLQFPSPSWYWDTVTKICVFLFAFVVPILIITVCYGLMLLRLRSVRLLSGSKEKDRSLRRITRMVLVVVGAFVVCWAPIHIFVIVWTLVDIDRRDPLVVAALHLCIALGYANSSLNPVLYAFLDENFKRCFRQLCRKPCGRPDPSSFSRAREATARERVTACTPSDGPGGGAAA

[5] = biological target: Kappa-type opioid receptor (Rattus norvegicus, UniProt P34975); test: Displacement of radio-labeled U69,593 from rat kappa opioid receptor expressed in HEK293 cell membranes
Kappa-type opioid receptor (Rattus norvegicus, UniProt P34975), sequence (P34975 whole entry): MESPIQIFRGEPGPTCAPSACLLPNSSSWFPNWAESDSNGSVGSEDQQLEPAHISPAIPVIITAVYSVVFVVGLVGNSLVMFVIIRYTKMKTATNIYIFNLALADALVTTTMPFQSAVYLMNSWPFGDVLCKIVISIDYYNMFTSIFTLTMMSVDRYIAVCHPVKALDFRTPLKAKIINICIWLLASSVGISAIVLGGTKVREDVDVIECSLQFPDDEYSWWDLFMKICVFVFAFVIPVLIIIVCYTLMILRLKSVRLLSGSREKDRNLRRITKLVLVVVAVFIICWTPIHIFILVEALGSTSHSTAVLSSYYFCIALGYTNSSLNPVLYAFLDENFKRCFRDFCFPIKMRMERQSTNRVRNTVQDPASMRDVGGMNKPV

[6] = biological target: T3, Mu-type opioid receptor (Homo sapiens, UniProt P35372); test: Binding affinity to mu opioid receptor (unknown origin)
T3 sequence (P35372 whole entry): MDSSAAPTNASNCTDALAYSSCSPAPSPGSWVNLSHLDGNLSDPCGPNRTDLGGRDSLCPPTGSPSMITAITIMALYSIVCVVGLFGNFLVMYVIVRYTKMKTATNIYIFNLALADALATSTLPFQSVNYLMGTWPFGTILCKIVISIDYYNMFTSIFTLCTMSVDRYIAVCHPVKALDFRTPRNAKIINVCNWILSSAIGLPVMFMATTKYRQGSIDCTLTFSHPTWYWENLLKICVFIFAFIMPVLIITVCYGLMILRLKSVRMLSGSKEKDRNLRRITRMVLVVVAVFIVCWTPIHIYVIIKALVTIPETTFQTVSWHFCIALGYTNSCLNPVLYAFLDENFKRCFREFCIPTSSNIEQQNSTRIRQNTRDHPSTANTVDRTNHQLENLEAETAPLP

[7] = biological target: T1, Kappa-type opioid receptor; test: Antagonist activity against HA-tagged human recombinant kappa opioid receptor expressed in CHO cells assessed as inhibition of U69,593-induced ERK phosphorylation pre-incubated with compound before U69,593 stimulation for 10 mins; assay type: cell-based
[8] = biological target: T1, Kappa-type opioid receptor; test: Antagonist activity against human kappa opioid receptor expressed in human U2OS cells co-expressing beta-arrestin2 pre-treated for 15 mins before U69,593 stimulation for 90 mins by DiscoveRx beta-arrestin2 recruitment based PathHunter assay; assay type: cell-based
[9] = biological target: T3, Mu-type opioid receptor; test: Antagonist activity against mu opioid receptor (unknown origin)
[10] = biological target: T2, Delta-type opioid receptor; test: Antagonist activity against delta opioid receptor (unknown origin)

| SMILES | inhibition [1] | inhibition [2] | further results |
| --- | --- | --- | --- |
| Cc1cc(C)c(S(=O)(=O)N2CCc3cc(C(=O)NCCN(Cc4ccc(F)cc4)C(C)(C)C)ccc3C2)c(C)c1 | > 86% | > 86% | – |
| Cc1ccc(S(=O)(=O)NCc2ccc(C(=O)NC3CCN(Cc4ccccc4)C3)cc2)cc1 (stereo not given) | – | – | IC50 ([3]; read-out: IC50): > 18 µM |
| Cc1ccc(S(=O)(=O)N2CCc3cc(C(=O)NCCN(Cc4ccccc4)C(C)(C)C)ccc3C2)cc1 | > 86% | > 86% | Ki [4]: 2330 nM; Ki [5]: 37 nM; Ki [6]: 1750 nM |
| Cc1ccc(S(=O)(=O)N(C)Cc2ccc(C(=O)N(C)CCN(Cc3ccccc3)C(C)C)cc2)cc1 | – | – | IC50 [7]: Not Active; IC50 [8]: Not Active; IC50 ([3]; cho): Not Active |
| Cc1cc(C)c(S(=O)(=O)N2CCc3cc(C(=O)NCCN(Cc4ccccc4)C(C)C)ccc3C2)c(C)c1 | > 86% | > 86% | – |
| Cc1ccc(S(=O)(=O)N2CCc3cc(C(=O)NCCN(Cc4ccc(Cl)cc4)C(C)(C)C)ccc3C2)cc1 | > 86% | > 86% | Ki [4]: > 10000 nM; Ki [5]: 53 nM; Ki [6]: > 10000 nM |
| Cc1cc(C)c(S(=O)(=O)N2CCc3cc(C(=O)NCCN(Cc4ccc(Br)cc4)C(C)(C)C)ccc3C2)c(C)c1 | > 86% | > 86% | – |
| CCc1ccc(S(=O)(=O)N2CCc3cc(C(=O)NCCN(Cc4ccc(Br)cc4)C(C)C)ccc3C2)cc1 | > 86% | > 86% | – |
| Cc1ccc(S(=O)(=O)N2CCc3cc(C(=O)NCCN(Cc4ccc(Br)cc4)C(C)(C)C)ccc3C2)cc1 | > 86% | > 86% | – |
| Cc1ccc(S(=O)(=O)NCc2ccc(C(=O)NCCN(Cc3ccccc3)C(C)C)cc2)cc1 | > 86% | > 86% | IC50 [9]: > 24 µM; Ki [4]: 1090 nM; Ki [5]: 50 nM; IC50 [10]: > 32 µM; Ki [6]: 306 nM |
| CCc1ccc(S(=O)(=O)N2CCc3cc(C(=O)NCCN(Cc4ccccc4)C(C)(C)C)ccc3C2)cc1 | > 86% | > 86% | – |
| Cc1ccc(S(=O)(=O)NCc2ccc(C(=O)NCCN3Cc4ccccc4C3)cc2)cc1 | – | – | IC50 ([3]; read-out: IC50): > 18 µM |
| Cc1ccc(S(=O)(=O)N2CCc3cc(C(=O)NCCN(Cc4ccc(Br)cc4)C(C)C)ccc3C2)cc1 | > 86% | > 86% | Ki [4]: 5190 nM; Ki [5]: 73 nM; Ki [6]: 8170 nM |
| Cc1ccc(S(=O)(=O)NCc2ccc(C(=O)NCCN(Cc3ccc(Br)cc3)C(C)C)cc2)cc1 | > 86% | > 86% | – |
| Cc1ccc(S(=O)(=O)N2CCc3cc(C(=O)NCCN(Cc4ccc(F)cc4)C(C)C)ccc3C2)cc1 | > 86% | > 86% | – |
| Cc1ccc(S(=O)(=O)N2CCc3cc(C(=O)NCCN(Cc4ccc(Cl)cc4)C(C)C)ccc3C2)cc1 | > 86% | > 86% | – |
| Cc1ccc(S(=O)(=O)N2CCc3cc(C(=O)NCCN(Cc4ccc(F)cc4)C(C)(C)C)ccc3C2)cc1 | > 86% | > 86% | – |
| Oc1ccc2c3c1O[C@H]1c4[nH]c5c(c4C[C@@]4(O)[C@@H](C2)N(CC2CC2)CC[C@]314)C[C@@]1(O)[C@H]2Cc3ccc(O)c4c3[C@@]1(CCN2CC1CC1)[C@H]5O4 | > 86% | > 86% | – |
| Cc1ccc(S(=O)(=O)NCc2ccc(C(=O)NCC3CCCN(Cc4ccccc4)C3)cc2)cc1 (stereo not given) | – | – | IC50 ([3]; read-out: IC50): > 18 µM |
